Measured values as given in ChEMBL document CHEMBL3627667, “Novel halogenated 3-deazapurine, 7-deazapurine and alkylated 9-deazapurine derivatives of L-ascorbic or imino-L-ascorbic acid: Synthesis, antitumour and antiviral activity evaluations” (Eur J Med Chem, 2015).

What was measured:
HeLa [1] = experiment: Antiproliferative activity against human HeLa cells incubated for 72 hrs by MTT assay; assay type: functional, cell-based; conditions: Homo sapiens, HeLa, 72 h
Summary of the method: (§1)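 Cells seeded at 5000 per well on day 0. Test agents added in five 10-fold dilutions (0.01–100 μM) for a further 72 h, with DMSO ≤0.1% as solvent control. Growth was read by MTT and absorbance converted to percentage growth against untreated cells on the same plate. IC50 came from linear regression on dose–response curves. Quadruplicate points, three independent experiments.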

SW-620 = experiment: Antiproliferative activity against human SW620 cells incubated for 72 hrs by MTT assay; assay type: functional, cell-based; summary of the method: as §1
[2] = Antiproliferative activity against mouse L1210/0 cells incubated for 72 hrs by MTT assay; assay type: functional, cell-based; conditions: Mus musculus, L1210/0, 72 h; summary of the method: as §1
[3] = Antiproliferative activity against human CEM/0 cells incubated for 72 hrs by MTT assay; assay type: functional, cell-based, CCRF-CEM; summary of the method: as §1
[4] = Antiproliferative activity against human MIAPaCa2 cells incubated for 72 hrs by MTT assay; assay type: functional, cell-based, MIA PaCa-2; conditions: Homo sapiens, MIA PaCa-2, 72 h; summary of the method: as §1
HepG2 = experiment: Antiproliferative activity against human HepG2 cells incubated for 72 hrs by MTT assay; assay type: functional, cell-based; conditions: Homo sapiens, HepG2, 72 h; summary of the method: as §1
Human alphaherpesvirus 3 [5] = experiment: Antiviral activity against Varicella zoster virus Oka expressed in HEL cells assessed as reduction in plaque formation incubated for 5 days; assay type: functional, organism-based; conditions: Human alphaherpesvirus 3, Oka, 120 h
Summary of the method: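 Confluent HEL cells were inoculated at 20 PFU per well of VZV. Residual virus was removed after 2 h, then compound dilutions were added in duplicate. EC50 is the concentration reducing plaque formation by 50% versus untreated controls after 5 days.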

Human alphaherpesvirus 3 [6] = experiment: Antiviral activity against thymidine kinase deficient Varicella zoster virus 07-1 expressed in HEL cells assessed as reduction in plaque formation incubated for 5 days; assay type: functional, organism-based; conditions: Human alphaherpesvirus 3, 07-1, HEL, 120 h
Summary of the method: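 Confluent HEL cells in 96-well plates inoculated with TK-deficient VZV strain 07-1 at 20 PFU per well; residual virus removed after 2 h, then varying compound concentrations added in duplicate. EC50 = concentration reducing viral plaque formation by 50% versus untreated controls after 5 days.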

[7] = Cytotoxicity against African green monkey Vero cells assessed as alteration in cell morphology by microscopy; assay type: cell-based; conditions: chlorocebus sabaeus
Summary of the method: (§2)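 MCC is the compound concentration causing a microscopically visible alteration of cell morphology in the cultures used for the antiviral assays.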

Human respirovirus 3 = experiment: Antiviral activity against Parainfluenza virus 3 expressed in African green monkey Vero cells assessed as reduction in cytopathogenicity; assay type: functional, organism-based; conditions: Human respirovirus 3, Vero
Summary of the method: (§3)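 Confluent Vero monolayers were inoculated with 100 CCID50 of virus in the presence of 5-fold serial compound dilutions. Cytopathicity was scored once it was complete in untreated infected controls. EC50 is the concentration giving 50% reduction of virus-induced cytopathogenicity.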

[8] = system: Mammalian orthoreovirus 1; experiment: Antiviral activity against Reovirus 1 expressed in African green monkey Vero cells assessed as reduction in cytopathogenicity; assay type: functional, cell-based; conditions: Mammalian orthoreovirus 1, Vero; summary of the method: as §3
Sindbis virus = experiment: Antiviral activity against Sindbis virus expressed in African green monkey Vero cells assessed as reduction in cytopathogenicity; assay type: functional, organism-based; summary of the method: as §3
Coxsackievirus B4 = experiment: Antiviral activity against Coxsackievirus B4 expressed in African green monkey Vero cells assessed as reduction in cytopathogenicity; assay type: functional, organism-based; conditions: Enterovirus B; summary of the method: as §3
Punta Toro virus = experiment: Antiviral activity against Punta Toro virus expressed in African green monkey Vero cells assessed as reduction in cytopathogenicity; assay type: functional, organism-based; summary of the method: as §3
[9] = Cytotoxicity against human HEL cells assessed as alteration in cell morphology incubated for 3 days by microscopy; assay type: cell-based; summary of the method: as §2
HEL = experiment: Cytotoxicity against human HEL cells assessed as cell growth reduction incubated for 3 days; assay type: cell-based; conditions: 72 h
Summary of the method: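 HEL cells were seeded at 5 × 10^3 per well and allowed to proliferate for 24 h before compound-containing medium was added. After 3 days at 37 °C, cells were counted with a Coulter counter. CC50 (50% reduction of proliferation versus untreated controls) was estimated from graphic plots.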

Human betaherpesvirus 5 [10] = experiment: Antiviral activity against Human cytomegalovirus AD169 expressed in HEL cells assessed as reduction in plaque formation incubated for 7 days by Giemsa stain based microscopy; assay type: functional, organism-based; conditions: Human betaherpesvirus 5, AD169, HEL, 168 h
Summary of the method: (§4)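 Confluent HEL fibroblasts were infected at 100 PFU per well. After 2 h, residual virus was removed and compound-containing medium added, in duplicate. After 7 days at 37 °C, cells were ethanol-fixed, Giemsa-stained and examined microscopically. EC50 was read from graphic plots of % cytopathogenicity versus concentration.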

Human betaherpesvirus 5 [11] = experiment: Antiviral activity against Human cytomegalovirus Davis expressed in HEL cells assessed as reduction in plaque formation incubated for 7 days by Giemsa stain based microscopy; assay type: functional, organism-based; conditions: Human betaherpesvirus 5, Davis, 168 h; summary of the method: as §4
HeLa [12] = experiment: Cytotoxicity against human HeLa cells assessed as cell growth reduction incubated for 3 days; assay type: cell-based; conditions: 72 h
CFPAC-1 = experiment: Antiproliferative activity against human CFPAC-1 cells incubated for 72 hrs by MTT assay; assay type: functional, cell-based; conditions: CFPAC-1, 72 h; summary of the method: as §1

| IC50 (HeLa [1]) [µM] | IC50 (SW-620; Homo sapiens, SW-620, 72 h) [µM] | IC50 (HepG2) [µM] | Structure (SMILES) | IC50 [2] [µM] | IC50 ([3]; Homo sapiens, CCRF-CEM, 72 h) [µM] | IC50 [4] [µM] | also measured |
| --- | --- | --- | --- | --- | --- | --- | --- |
|  |  |  | Nc1ccn(C[C@@H](CO)OCP(=O)(O)O)c(=O)n1 [CIDOFOVIR] |  |  |  | MCC at 72 h [9]: > 300 µM; CC50 (HEL): 153 µM; EC50 (Human betaherpesvirus 5 [10]): 0.61 µM; EC50 (Human betaherpesvirus 5 [11]): 0.51 µM |
|  |  | > 100 | COc1nc(OC)c2c(ccn2CCC2(O)NC(=O)C(OCc3ccccc3)=C2OCc2ccccc2)n1 (stereo unspecified) |  | 87 |  |  |
| 65 | > 100 | > 100 | O=C1O/C(=C\Cn2cc(I)c3c(Cl)ncnc32)C(OCc2ccccc2)=C1OCc1ccccc1 (mixture of isomers) | 128 | > 250 | 33.3 |  |
| > 100 | 55 | > 100 | O=C1O/C(=C\Cn2cnc3c(F)nc(F)c(Cl)c32)C(OCc2ccccc2)=C1OCc1ccccc1 |  |  | 78 | MCC at 72 h [9]: > 100 µM; CC50 (HEL): ≥ 100 µM; EC50 (Human betaherpesvirus 5 [10]): 44.7 µM; EC50 (Human betaherpesvirus 5 [11]): 44.7 µM; MCC [7]: ≥ 20 µM; EC50 (Human respirovirus 3): > 20 µM; EC50 [8]: > 20 µM; EC50 (Sindbis virus): > 20 µM; EC50 (Coxsackievirus B4): 14.5 µM; EC50 (Punta Toro virus): 12 µM; Activity (HeLa [12]): Non-toxic |
| 92 | 90.7 | > 100 | O=C1NC(O)(CCn2cnc3cc[nH]c3c2=O)C(OCc2ccccc2)=C1OCc1ccccc1 (stereo unspecified) | 107 | 87 | 36.6 |  |
| 21 | > 100 | > 100 | O=C1NC(O)(CCn2cnc3ccnc(Cl)c32)C(OCc2ccccc2)=C1OCc1ccccc1 (stereo unspecified) |  |  | 60 |  |
| 27 | > 100 | > 100 | O=C1O/C(=C\Cn2cnc3cc[nH]c3c2=O)C(OCc2ccccc2)=C1OCc1ccccc1 | 28 | 16 | > 100 |  |
| 17 |  | > 100 | O=C1NC(O)(CCn2cnc3ccn(CCC4(O)NC(=O)C(OCc5ccccc5)=C4OCc4ccccc4)c3c2=O)C(OCc2ccccc2)=C1OCc1ccccc1 (stereo in doubt; 18) | 4.4 |  | 5.7 | IC50 (SW-620; sw-620): 69.9 µM; IC50 ([3]; ccrf-cem): 15 µM |
| 12 | 47.1 | > 100 | COc1nc(OC)c2c(ccn2C/C=C2\OC(=O)C(OCc3ccccc3)=C2OCc2ccccc2)n1 (mixture of isomers) | 4.7 | 4.1 | 33.9 | MCC at 72 h [9]: ≥ 20 µM; CC50 (HEL): 36.6 µM; EC50 (Human betaherpesvirus 5 [10]): 4.99 µM; EC50 (Human betaherpesvirus 5 [11]): 1.99 µM |
|  |  |  | Nc1ncnc2c1ncn2C[C@H](O)CO [(S)-DHPA] |  |  |  | MCC [7]: > 250 µM; EC50 (Human respirovirus 3): > 250 µM; EC50 [8]: > 250 µM; EC50 (Sindbis virus): > 250 µM; EC50 (Coxsackievirus B4): > 250 µM; EC50 (Punta Toro virus): > 250 µM |
| 17 | > 100 | > 100 | O=C1O/C(=C\Cn2cnc3ncc(Br)c-3c2)C(OCc2ccccc2)=C1OCc1ccccc1 (mixture of isomers) | 15 | 12 | > 100 | IC50 (CFPAC-1): > 100 µM |

| Structure (SMILES) | IC50 (HeLa [1]) [µM] | IC50 (SW-620; Homo sapiens, SW-620, 72 h) [µM] | IC50 (HepG2) [µM] | IC50 [2] [µM] | IC50 ([3]; Homo sapiens, CCRF-CEM, 72 h) [µM] | IC50 [4] [µM] | also measured |
| --- | --- | --- | --- | --- | --- | --- | --- |
| O=C1O/C(=C\Cn2cnc3ccn(C/C=C4\OC(=O)C(OCc5ccccc5)=C4OCc4ccccc4)c3c2=O)C(OCc2ccccc2)=C1OCc1ccccc1 | 5.6 | 47.2 | > 100 | 4.5 | 19 | 26.2 | EC50 (Human alphaherpesvirus 3 [5]): 13.8 µM; EC50 (Human alphaherpesvirus 3 [6]): 7.6 µM; MCC [7]: ≥ 20 µM; EC50 (Human respirovirus 3): > 20 µM; EC50 [8]: > 20 µM; EC50 (Sindbis virus): > 20 µM; EC50 (Coxsackievirus B4): > 20 µM; EC50 (Punta Toro virus): 6.7 µM |
